Source: ChEMBL document CHEMBL1681788, “Effect of structural modification in the amine portion of substituted aminobutyl-benzamides as ligands for binding σ1 and σ2 receptors” (Bioorg Med Chem, 2011)

Columns and labels:
[1] = molecular target: Sigma non-opioid intracellular receptor 1 (Cavia porcellus, UniProt Q60492); assay: Displacement of [3H]-(+)-pentazocine from Sigma1-receptor in guinea pig brain membrane; assay type: cell membranes
Procedure, shortened: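 Competition binding with [3H](+)-PTZ as radioligand on membranes from fresh-frozen male English Hartley guinea pig brain. Duplicates, repeated four times. Test compounds came from 10^-3 M stocks in acidified 1% EtOH/water.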

[2] = Displacement of [3H]ditolylguanidine from sigma2 receptor in guinea pig brain membrane; assay type: cell membranes, Cavia porcellus
Procedure, shortened: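 [3H]DTG competition binding with 500 nM (+)-PTZ present to mask σ1 sites, on fresh-frozen male English Hartley guinea pig brain membranes. Duplicate wells, four repeats. Compound stocks were 10^-3 M in acidified 1% EtOH/water.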

[3] = system: sigma1/sigma2 receptors (Cavia porcellus); assay: Selectivity ratio, ratio of Ki for guinea pig sigma1 receptor to Ki for guinea pig sigma2 receptor
[4] = Chemical stability of the compound assessed as compound remaining after 16 hrs by HPLC analysis; assay type: physicochemical; conditions: read-out: Activity
Procedure, shortened: (§1)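 Compounds held at 10^-3 M in aqueous stock buffer of 1% EtOH with AcOH: 2.5% AcOH generally, 0.1% AcOH for the HCl and oxalate salts. Stored in stock buffer, then purity analysed by analytical HPLC at the stated time point (16 h, 44 h or 25 days).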

[5] = Chemical stability of the compound assessed as compound remaining after 44 hrs by HPLC analysis; assay type: physicochemical; conditions: read-out: Activity; procedure, shortened: as §1
[6] = Chemical stability of the compound assessed as decomposition after 25 days by HPLC analysis; assay type: physicochemical; conditions: 600 h; procedure, shortened: as §1

Sigma non-opioid intracellular receptor 1, sequence (Q60492 whole entry): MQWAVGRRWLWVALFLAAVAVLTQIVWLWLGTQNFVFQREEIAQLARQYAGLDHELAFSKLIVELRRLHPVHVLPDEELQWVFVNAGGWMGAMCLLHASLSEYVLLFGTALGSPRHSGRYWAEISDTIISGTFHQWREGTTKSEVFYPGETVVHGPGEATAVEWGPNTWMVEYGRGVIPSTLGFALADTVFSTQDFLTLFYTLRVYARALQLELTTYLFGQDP

Compound | Ki [1] [nM] | Ki [2] [nM] | Ratio Ki [3] | remaining at 16 h [4] [%] | remaining at 44 h [5] [%] | Stability [6]
COc1cc2c(cc1OC)CN(CCCCNC(=O)c1cc(Br)cc(OC)c1OC)CCC2 | 2070 | 315 | 6.58 | – | – | –
COc1ccc(CCNCCCCNC(=O)c2cc(Br)cc(OC)c2OC)cc1OC | – | 4620 | 0.2 | – | – | –
COc1cc2c(cc1OC)CCN(CCCCNC(=O)c1cc(Br)cc(OC)c1OC)CC2 | 5070 | 734 | 8.5 | – | – | –
COc1cc2c(cc1OC)CN(CCCCNC(=O)c1cc(Br)cc(OC)c1OC)CC2 | – | 2.7 | – | – | – | –
COc1cc2c(cc1OC)N(CCCCNC(=O)c1cc(Br)cc(OC)c1OC)CCC2 | 4500 | 5820 | 0.77 | 90 | 38 | –
COc1ccc(CCN(C)CCCCNC(=O)c2cc(Br)cc(OC)c2OC)cc1OC | – | 2130 | – | – | – | –
COc1cc2c(cc1OC)N(CCCCNC(=O)c1cc(Br)cc(OC)c1OC)CC2 | 4520 | 9680 | 0.47 | 86 | – | Unstable
COc1cc2c(cc1OC)N(CCCCNC(=O)c1cc(Br)cc(OC)c1OC)CCCC2 | 2560 | 8960 | – | – | – | –
COc1cc2c(cc1OC)CN(CCCCNC(=O)c1cc(Br)cc(OC)c1OC)C2 | 1440 | 0.82 | 1760 | – | – | –
COc1ccc(CCN2CCN(CCCc3ccccc3)CC2)cc1OC [[11C]SA4503] | – | 89.5 | – | – | – | –
